ChEMBL document CHEMBL1131326, “Design, synthesis, and antiviral evaluations of 1-(substituted benzyl)-2-substituted-5,6-dichlorobenzimidazoles as nonnucleoside analogues of 2,5,6-trichloro-1-(beta-D-ribofuranosyl)benzimidazole” (J Med Chem, 1998)

Key:
[1] = test system: KB; test: Inhibition of KB cell growth determined by quadruplicate assays; type: functional, cell-based; conditions: Homo sapiens
Method in brief: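 KB cells seeded at 3000-5000/well, overnight at 37 °C, then compound in quadruplicate at six to eight concentrations for 48 h (about two doublings) in CO₂. Cells fixed in 95% ethanol, stained with 0.1% crystal violet, dye eluted with acidified ethanol and read at 570 nm; IC50 by regression vs log concentration.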

[2] = test system: Human betaherpesvirus 5; test: Antiviral activity against human cytomegalovirus (HCMV) by plaque reduction assay; type: functional, organism-based
Method in brief: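 HFF monolayers infected with about 100 pfu/cm² of HCMV Towne (isolate Po); after adsorption, compound in growth medium added to duplicate wells at four to eight concentrations.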

[3] = test system: HFF; test: Visual cytotoxicity scored on HFF cells at a time of HCMV plaque enumeration; type: functional, cell-based; conditions: Homo sapiens
Method in brief: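 Cytotoxicity in stationary HFF cells scored by microscopic inspection of cells not affected by virus, at time of HCMV plaque enumeration, in the plaque-assay plates.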

[4] = test system: Human immunodeficiency virus 1; test: Activity against HIV-1 by syncytial plaque assay performed in duplicate using CEM-SS cells; type: functional, organism-based; conditions: Human immunodeficiency virus 1, CEM-SS
Method in brief: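 Syncytial plaque assay: poly-L-lysine-adherent CEM-SS cells infected with HIV-1 strain IIIB with or without compound at selected concentrations; syncytial plaques counted at 30-fold magnification 7 days postinfection; duplicate. IC50 from linear regression of percent inhibition against log concentration.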

[5] = test system: Human alphaherpesvirus 1; test: Antiviral activity against herpes simplex virus type-1 (HSV-1); type: functional, organism-based
Method in brief: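 BSC-1 cells (10 000/well, MEM(E) + 10% calf serum) incubated overnight, then given drug in quadruplicate plus HSV-1 KOS at 100 pfu/well; 3 days at 37 °C. ELISA with HRP-conjugated rabbit anti-HSV-1 antibody, TMB substrate, stopped with H₂SO₄, absorbance at 450 and 570 nm; IC50 by regression of % absorbance reduction vs log concentration.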

[6] = test system: CEM-SS; test: Cytotoxicity against CEM-SS cells in terms of incorporation of [3H]dThd; type: functional, cell-based; conditions: Homo sapiens
Method in brief: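 DNA synthesis in CEM-SS cells measured as uptake of [³H]dThd into total acid-precipitable material; results averaged from duplicate experiments.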

[7] = test system: Human immunodeficiency virus 2; test: Compound was tested for antiviral activity against HIV-2; type: functional, organism-based
[8] = Compound was tested for antiviral activity against HIV-1 resistant to TIBO A-17; type: functional, Human immunodeficiency virus 1
Method in brief: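 Syncytial plaque assay in duplicate sets on CEM-SS cells made adherent with poly-L-lysine. Virus was the A17 HIV-1 variant, resistant to nonnucleoside RT inhibitors including TIBO, or HIV-2, both from the AIDS Research and Reference Program. Infection was in the presence or absence of compound; syncytial plaques were counted at 30-fold magnification 7 days postinfection. IC50 came from linear regression of percent inhibition against log concentration.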

IC50 [1] [µM]	IC50 [2] [µM]	IC50 [4] [µM]	IC50 [5] [µM]	SMILES	IC50 [3] [µM]	IC50 [6] [µM]	IC50 [7] [µM]	IC50 [8] [µM]
50	30	20	80	Cc1ccc(Cn2c(N)nc3cc(Cl)c(Cl)cc32)cc1	32	40	–	–
> 100	> 100	> 100	> 100	Clc1ccc(Cn2c(Br)nc3cc(Cl)c(Cl)cc32)cc1	> 100	> 100	–	–
239	> 100	20	> 100	O=[N+]([O-])c1cccc(Cn2c(Cl)nc3cc(Cl)c(Cl)cc32)c1	> 100	> 100	–	–
45	> 100	10	> 100	Nc1nc2cc(Cl)c(Cl)cc2n1Cc1ccc(Cl)cc1	> 100	32	–	–
> 100	> 100	> 100	> 100	Clc1ccc(Cn2c(Cl)nc3cc(Cl)c(Cl)cc32)cc1Cl	> 100	> 100	–	–
> 100	> 100	33	> 100	Cc1ccc(Cn2c(Cl)nc3cc(Cl)c(Cl)cc32)cc1	32	> 100	–	–
> 100	> 100	> 100	> 100	CC(C)(C)c1ccc(Cn2c(Cl)nc3cc(Cl)c(Cl)cc32)cc1	> 100	> 100	–	–
55	> 100	6	> 100	COc1ccc(Cn2c(Br)nc3cc(Cl)c(Cl)cc32)cc1	> 100	60	–	–
–	> 100	100	> 100	Clc1cccc(Cn2c(Cl)nc3cc(Cl)c(Cl)cc32)c1	> 100	> 100	–	–
45	> 100	12	> 100	COc1ccc(Cn2c(N)nc3cc(Cl)c(Cl)cc32)cc1	> 100	27	–	–
> 100	> 100	–	> 100	Clc1cc2nc(Cl)n(Cc3ccccc3)c2cc1Cl	> 100	–	–	–
–	> 100	30	–	Fc1ccc(Cn2c(Br)nc3cc(Cl)c(Cl)cc32)cc1	> 100	> 100	–	–
183	> 100	7.8	> 100	O=[N+]([O-])c1ccc(Cn2c(Cl)nc3cc(Cl)c(Cl)cc32)cc1	> 100	51	–	–
> 100	> 100	> 100	> 100	Cc1ccc(Cn2c(Br)nc3cc(Cl)c(Cl)cc32)cc1	> 100	> 100	–	–
> 100	> 100	26	> 100	COc1ccc(Cn2c(Cl)nc3cc(Cl)c(Cl)cc32)cc1	> 100	> 100	–	–
> 100	> 100	> 100	> 100	FC(F)(F)c1ccc(Cn2c(Cl)nc3cc(Cl)c(Cl)cc32)cc1	> 100	> 100	–	–

Second part, the molecule before the results:

SMILES	IC50 [1] [µM]	IC50 [2] [µM]	IC50 [4] [µM]	IC50 [5] [µM]	IC50 [3] [µM]	IC50 [6] [µM]	IC50 [7] [µM]	IC50 [8] [µM]
OC[C@H]1O[C@H](n2c(Br)nc3cc(Cl)c(Cl)cc32)[C@@H](O)[C@H]1O	> 100	–	–	–	–	–	–	–
Nc1nc2cc(Cl)c(Cl)cc2n1Cc1ccc([N+](=O)[O-])cc1	35	> 100	21	> 100	> 100	32	–	–
CC(C)(C)c1ccc(Cn2c(Br)nc3cc(Cl)c(Cl)cc32)cc1	–	> 100	100	–	> 100	> 100	–	–
FC(F)(F)c1cccc(Cn2c(Br)nc3cc(Cl)c(Cl)cc32)c1	–	> 100	12	–	> 100	> 100	–	–
Nc1nc2cc(Cl)c(Cl)cc2n1Cc1ccc(F)cc1	70	12	32	70	37	30	–	–
Clc1cc2nc(Cl)n(Cc3ccccc3Cl)c2cc1Cl	156	30	15	> 100	> 100	70	> 30	13
Nc1nc2cc(Cl)c(Cl)cc2n1Cc1cccc([N+](=O)[O-])c1	65	> 100	21	> 100	> 100	47	–	–
Nc1nc2cc(Cl)c(Cl)cc2n1Cc1cc(C(F)(F)F)cc(C(F)(F)F)c1	–	32	> 6	60	32	34	–	–
Nc1nc2cc(Cl)c(Cl)cc2n1Cc1cccc(C(F)(F)F)c1	45	32	> 10	60	32	17	–	–
CC(C)(C)c1ccc(Cn2c(N)nc3cc(Cl)c(Cl)cc32)cc1	50	22	10	60	32	27	–	–
Nc1nc2cc(Cl)c(Cl)cc2n1Cc1ccc(Cl)c(Cl)c1	35	40	> 6	50	32	30	–	–
Clc1cc2nc(Br)n(Cc3ccccc3Cl)c2cc1Cl	78	> 10	15	> 100	> 10	74	–	–
Nc1nc2cc(Cl)c(Cl)cc2n1Cc1cccc(Cl)c1	65	> 100	> 30	70	> 100	37	–	–
FC(F)(F)c1cccc(Cn2c(Cl)nc3cc(Cl)c(Cl)cc32)c1	> 100	> 100	> 100	> 100	> 100	> 100	–	–
Nc1nc2cc(Cl)c(Cl)cc2n1Cc1ccc(C(F)(F)F)cc1	–	32	1.8	–	32	20	–	–
FC(F)(F)c1ccc(Cn2c(Br)nc3cc(Cl)c(Cl)cc32)cc1	> 100	> 100	> 100	> 100	> 100	> 100	–	–
Clc1cc2nc(Br)n(CCc3ccccc3)c2cc1Cl	> 100	> 100	–	> 100	> 100	–	–	–
Clc1cc2nc(Cl)n(CCc3ccccc3)c2cc1Cl	–	> 100	–	–	> 100	–	–	–
Clc1cccc(Cn2c(Br)nc3cc(Cl)c(Cl)cc32)c1	> 100	> 100	> 100	70	> 100	> 100	–	–
Nc1nc2cc(Cl)c(Cl)cc2n1Cc1ccccc1	170	37	–	152	58	–	–	–
Clc1cc2nc(Br)n(Cc3ccccc3)c2cc1Cl	> 100	> 100	27	> 100	> 100	> 100	–	–
FC(F)(F)c1cc(Cn2c(Cl)nc3cc(Cl)c(Cl)cc32)cc(C(F)(F)F)c1	> 100	> 100	> 100	> 100	> 100	> 100	–	–
FC(F)(F)c1cc(Cn2c(Br)nc3cc(Cl)c(Cl)cc32)cc(C(F)(F)F)c1	70	> 100	5.9	65	> 100	> 100	–	–
Cc1cccc(Cn2c(N)nc3cc(Cl)c(Cl)cc32)c1	65	> 100	12	80	> 100	48	–	–
Nc1nc2cc(Cl)c(Cl)cc2n1Cc1ccccc1Cl	–	32	6	> 100	32	36	–	–
Clc1ccc(Cn2c(Br)nc3cc(Cl)c(Cl)cc32)cc1Cl	> 100	> 100	> 100	> 100	> 100	> 100	–	–
CC(C)Nc1nc2cc(Cl)c(Cl)cc2n1Cc1ccccc1	45	22	–	50	22	–	–	–
